AI-2 QS modul – Vibrio harveyi AI-2 quorum sensing modulation. Vibrio harveyi JMH597 AI-2 luminescence/OD600 ratio, 9 h; stronger effect = lower value; strain lacks LuxN and CqsS sensors; 0 = neutral-control median. activity change, % at 7.5 µM. hit rate 0.4% among 300,000; in the data active means activity change below about -75%, passing the limit was not always enough; inconclusive means no clear call, values can overlap the other calls;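 further: luminescence divided by OD600 gain over 9 h not by final OD600 alone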
ARNT TACC3 PPI – ARNT/TACC3 interaction disruption. Q9Y6A5. AlphaScreen His-ARNT PAS-B/GST-TACC3 binding, luminescence; TACC3 fragment carries E629A point mutation. inhibition, % at 9.99 µM. hit rate 0.66% among 390,000. AID 623870;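 active means mean inhibition of replicates at least 50% and at least half of replicates each reaching 50%; inconclusive means half or more replicates reach 50% but mean below 50%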
T cruzi inh – T. cruzi replication inhibition | T. cruzi beta-gal in NIH3T3, luminescence, 90 h | inhibition, % (test concentration not listed) | hit rate 1.4% among 300,000;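 active means mean inhibition across valid replicates above about 55%, limit read from the data; inconclusive means mean below that limit but half or more replicates reach it; inactive means mean below it, under half of replicates reach it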;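 further: signal also drops with host cell toxicity which is not excluded here; higher percent means less beta-gal luminescence so fewer parasites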
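System – NIH/3T3 host cells with β-galactosidase reporter T. cruzi · Doses – single 50 nL compound addition per well in DMSO · Reagent – 5000 T. cruzi trypomastigotes/well · Medium – Low-serum DMEM with 2% FBS · Timing – ≥90 h infection period, 3 h prior cell attachment · Evaluation – parasite load inhibition, % · Technique – GalScreen luminescence, 60 min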
HIF act – HIF pathway transcriptional activation. hit rate 0.32% among 300,000. U2OS HRE-luciferase reporter, luminescence; normalized: DMSO 0%, desferrioxamine 100%. activation, % at 7.5 µM (by protocol);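 active means mean activation of at least 10% of the iron chelator positive control signal, with at least half of replicates also reaching 10%; inconclusive means mean and replicate majority disagree about reaching 10%; inactive means mean and most replicates under 10%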
Of the large screens only hits and unclear results are named; the others gave an inactive call. In the library only some 2% were active in any assay of this set; here they are far more common.

COc1ccc(NC(=O)N(C)C[C@H]2Oc3ccc(NC(=O)c4ccncc4)cc3C(=O)N([C@H](C)CO)C[C@H]2C)cc1	none (no result: AI-2 QS modul, T cruzi inh, HIF act)
COC(=O)C1=C(C)OC(N)=C(C#N)C1c1cccnc1 (centres undefined)	none
CN(C)C(=O)C[C@H]1C=C[C@H](NC(=O)Nc2cccc(F)c2)[C@@H](CO)O1	none (no result: AI-2 QS modul, T cruzi inh, HIF act)
COc1ccc2c(c1)N(C)/C(=C/c1cccc[n+]1C)S2	T cruzi inh 56
Cc1nnc(SCC(=O)NNC(=O)CC#N)[nH]c1=O	ARNT TACC3 PPI 48
Cc1noc(C)c1NC(=O)N(C)C[C@@H]1OCCCC[C@H](C)Oc2ccc(NS(=O)(=O)c3c(C)noc3C)cc2C(=O)N([C@@H](C)CO)C[C@H]1C	none (no result: AI-2 QS modul, T cruzi inh, HIF act)
O=[N+]([O-])c1ccc(C2CCCC/C2=N/OCc2ccccc2F)c([N+](=O)[O-])c1 (centres undefined)	none (no result: T cruzi inh, HIF act)
N#Cc1ccccc1OCCCN1CCC(Cc2ccccc2)CC1	HIF act 45
C[C@@H]1CCCCO[C@@H](CN(C)Cc2ccc3c(c2)OCO3)[C@H](C)CN([C@H](C)CO)C(=O)c2cc(NC(=O)c3ccccc3)ccc2O1	none (no result: AI-2 QS modul, T cruzi inh, HIF act)
CC1(C)CC(N2CCCC2)=CC(=[N+]2CCCCCC2)C1	T cruzi inh 57
Cc1ccc(SCCNC(=S)Nc2cc(C)cc(C)c2)cc1	none
Cc1[nH]n(C(C)(C)C)c(=O)c1Sc1ccc(Cl)cc1	T cruzi inh 61
COc1ccccc1C(=O)Nc1ccnn1C1CCN(Cc2cnc(N(C)C)s2)CC1	T cruzi inh 55.9
CCCNCC1C(Oc2ccc(Cl)cc2Cl)C(=O)N1c1cccc(C)c1C (centres undefined)	T cruzi inh 62 (no result: ARNT TACC3 PPI)
CC(=O)OCCCNc1cc(Sc2ccc(C)cc2)c2nonc2c1[N+](=O)[O-]	HIF act 9.9
O=C(COc1ccccc1)Nc1nnc(-c2ccc(Cl)s2)o1	AI-2 QS modul -87.0
O=C(Nc1cc(Sc2nc3ccccc3s2)cc([N+](=O)[O-])c1)c1ccccc1	T cruzi inh 56.0
O=C(NC1CCN(Cc2ccccc2)CC1)c1ccc(S(=O)(=O)NCc2ccco2)cc1	T cruzi inh 73
O=C(Nc1ccccc1)Nc1ccc2c(c1)[C@H]1C[C@H](CC(=O)N3CCCCC3)O[C@H](CO)[C@H]1O2	none (no result: AI-2 QS modul, T cruzi inh, HIF act)
CC(C)(C)OC(=O)N1CCC[C@H]1C(=O)N/N=C/c1cccc2cccnc12	ARNT TACC3 PPI 91
C[C@@H]1CN([C@@H](C)CO)C(=O)c2cc(NS(=O)(=O)c3ccc(F)cc3)ccc2O[C@H]1CN(C)C(=O)Nc1ccc(F)cc1	none (no result: AI-2 QS modul, T cruzi inh, HIF act)
Clc1ccc(CSc2nnc(-c3c[nH]c4ccccc34)o2)cc1	AI-2 QS modul -77
N#C/C(=C\c1c(Cl)cccc1Cl)c1nn(-c2ccccc2)c(-n2cccc2)c1C#N	T cruzi inh 59
Cc1c(C(=O)Nc2ccc(S(=O)(=O)N(C)C3CCN(C)CC3)cc2)oc2c(Cl)cccc12	T cruzi inh 59
COc1ccc(NC(=O)C2CCCCN2N)cc1OCC(C)C (centres undefined)	none
O=C1COc2ccc(C(=O)COC(=O)c3ccc(S(=O)(=O)C(F)F)cc3)cc2N1	AI-2 QS modul -94
CCN(CC)CCn1c(SCC(=O)NCCC2=CCCCC2)nc2c(sc3ccccc32)c1=O	T cruzi inh 60
O=C(C[C@H]1CC[C@H](NS(=O)(=O)c2ccc(F)cc2)[C@@H](CO)O1)NC1CCC1	none (no result: AI-2 QS modul, T cruzi inh, HIF act)
COC(=O)CCN(C(=O)c1cc([N+](=O)[O-])cc([N+](=O)[O-])c1)c1ccccn1	T cruzi inh 65
N=c1c2c(n(Cc3cccc(Cl)c3)c3c1CCC3)CCCC2	T cruzi inh 58
N#C/C(=C\c1ccc(N2CCOCC2)o1)c1ccccc1	none (no result: HIF act)
CSCc1cc(N(C)c2ccccc2)nc(-c2ccccn2)n1	ARNT TACC3 PPI 61, T cruzi inh 60
C[C@@H]1CN([C@H](C)CO)C(=O)c2cc(NC(=O)Cc3cn(C)c4ccccc34)ccc2O[C@H]1CN(C)S(=O)(=O)c1ccc(Cl)cc1	none (no result: AI-2 QS modul, T cruzi inh, HIF act)
C[C@H]1CN([C@@H](C)CO)C(=O)c2cc(-c3cccc(F)c3)cnc2O[C@@H]1CN(C)C(=O)Nc1cc(F)ccc1F	none (no result: AI-2 QS modul, T cruzi inh, HIF act)
CCC(=O)NC(c1ccc(Cl)cc1Cl)c1ccc2cccnc2c1O (centres undefined)	T cruzi inh 67, HIF act 102
S=C(N/N=C/c1ccccc1)N1CCOCC1	ARNT TACC3 PPI 46
CS(=O)(=O)n1nc(-c2ccc(Cl)cc2)nc1N	none
C[C@H](CO)N1C[C@H](C)[C@H](CN(C)Cc2ccc3c(c2)OCO3)Oc2cc(-c3cccc(C(=O)N(C)C)c3)ccc2S1(=O)=O	none (no result: AI-2 QS modul, T cruzi inh, HIF act)
CCCNC(=O)c1ccc(CN2CCc3ccccc3C2)cc1	none
COc1ccc(C2C(Oc3ccccc3)C(=O)N2c2cc(C)ccc2C)cc1OC (centres undefined)	T cruzi inh 60
CCNC(=O)[C@@H]1[C@@H](CO)[C@@H]2Cn3c(ccc(-c4ccncc4)c3=O)[C@H]1N2Cc1ccccc1	none (no result: AI-2 QS modul, T cruzi inh, HIF act)
Cc1cccn2c(=O)nc(SCC(=O)N3N=C(c4cccs4)CC3c3ccc(F)cc3)nc12 (centres undefined)	T cruzi inh 67
CC1=NN(/C(=N\c2nnc(C)s2)Nc2ccc(C(C)(C)C)cc2)[C@H](c2ccc(C)cc2)S1	T cruzi inh 57
Cc1ccnc(NC(c2ccccc2)c2ccc3cccnc3c2O)c1 (centres undefined)	none (no result: AI-2 QS modul, T cruzi inh, HIF act)
Cc1[nH]nc2c1C(c1ccoc1)C(C#N)=C(N)O2 (centres undefined)	none
CCCCCCCCN1[C@@H](CC(=O)OCC)c2ccc(C(F)(F)F)cc2S1(=O)=O	T cruzi inh 61 (no result: ARNT TACC3 PPI)
COCC(=O)N(C)C[C@H]1Oc2cc(-c3ccccc3F)ccc2S(=O)(=O)N([C@@H](C)CO)C[C@@H]1C	none (no result: AI-2 QS modul, T cruzi inh, HIF act)
Cc1cccc(C(=O)Nc2cccc3cccnc23)c1	none
S=c1[nH]nc(-c2ccccn2)n1/N=C/c1ccc(-c2ccccc2Cl)o1	ARNT TACC3 PPI 56
O=C(N/N=C/c1cccc([N+](=O)[O-])c1)c1cccc2cc[nH]c12	none
CCCNC(=O)N1[C@@H]2CN(C(=O)c3cccnc3)c3ccccc3[C@@H]2[C@@H]1CO	none (no result: AI-2 QS modul, T cruzi inh, HIF act)
O=C(C[C@H]1CC[C@@H]2[C@H](COC[C@H](O)CN2Cc2nccs2)O1)NCc1ccc(-c2ccccc2)cc1	none (no result: AI-2 QS modul, T cruzi inh, HIF act)
COc1ccc(NC(=O)N(C)C[C@@H]2Oc3ccc(NS(=O)(=O)c4cn(C)cn4)cc3C(=O)N([C@H](C)CO)C[C@@H]2C)cc1	none (no result: AI-2 QS modul, T cruzi inh, HIF act)
COc1ccc(NC(=O)Nc2ccc3c(c2)C(=O)N([C@@H](C)CO)C[C@@H](C)[C@H](CN(C)S(=O)(=O)c2ccc(Cl)cc2)OCCCC[C@@H](C)O3)cc1	none (no result: AI-2 QS modul, T cruzi inh, HIF act)
CCN1CCN(c2cc(C)c3cc(NC(=O)CCC(=O)Nc4ccc(OC)c(OC)c4)ccc3n2)CC1	none
O=C(N[C@@H]1CC[C@H](CCNS(=O)(=O)c2cccc(Cl)c2)O[C@@H]1CO)c1ccc(F)cc1	none (no result: AI-2 QS modul, T cruzi inh, HIF act)
CC(Oc1ccc2c3c(c(=O)oc2c1)CCCC3)C(=O)NCC(O)c1ccccc1 (centres undefined)	HIF act 64
Cc1ccc2[nH]c3nc(SCCN4CCOCC4)nnc3c2c1	none
CCCCCCCC(=O)N/N=C(\C)c1ccc(O)cc1O	none
CCn1cc(CN2CCC(n3nccc3NC(=O)c3ccccc3OC)CC2)cn1	none (no result: ARNT TACC3 PPI)
C[C@@H]1CN([C@@H](C)CO)C(=O)c2cccc(NS(=O)(=O)c3cn(C)cn3)c2O[C@@H]1CN(C)C(=O)Nc1ccc2c(c1)OCO2	none (no result: AI-2 QS modul, T cruzi inh, HIF act)

Source: PubChem BioAssay (Broad Institute)
